Screening data as filed in PubChem.
NR3A LBD binder: modulates the human NR3A ligand-binding domain. NR3A LBD differential scanning fluorimetry, Tm shift; 0% = protein alone, 100% = glycine-bound protein. Tm shift relative to glycine control, % at 25 µM. hit rate 2.5% among 340,000. AID 1259313;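 active = melting temperature shift of at least 10% of the positive control shift, at one fixed dose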
MPTP block: blocks calcium-induced mitochondrial swelling; inhibition, % at 10 µM; hit rate 1.4% among 360,000; isolated mouse mitochondria, Ca2+ swelling absorbance, 30 min; AID 602449;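 active = inhibition of 50% or more, scaled per plate between neutral and stimulator controls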;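 also: 0% = DMSO wells given calcium and 100% = 1 mM EGTA wells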
proCasp7 act: counter-screen for procaspase-3 activators: activators of human procaspase-7 | P55210 | recombinant procaspase-7, Ac-DEVD-pNA absorbance 405 nm; D23A/D198A/D206A triple mutant, cannot self-cleave; scale: DMSO 0, 5 µM enzyme 100 | activation, % at 8.5 µM | hit rate 0.093% among 330,000 | AID 463210;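 active = percent activation above the screen-wide mean plus 3 SD, cut at about 25% in these data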
Target sequence (P55210 whole entry D23A/D198A/D206A): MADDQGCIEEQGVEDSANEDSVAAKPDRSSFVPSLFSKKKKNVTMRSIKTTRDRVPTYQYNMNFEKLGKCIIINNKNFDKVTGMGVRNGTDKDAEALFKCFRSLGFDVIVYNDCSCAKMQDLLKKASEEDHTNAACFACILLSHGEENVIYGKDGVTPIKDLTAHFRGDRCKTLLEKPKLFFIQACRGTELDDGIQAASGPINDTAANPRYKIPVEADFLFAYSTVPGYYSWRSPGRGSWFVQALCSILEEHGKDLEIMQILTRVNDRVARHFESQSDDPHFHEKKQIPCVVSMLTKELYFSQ
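Assay system: Uncleavable procaspase-7 mutant enzyme / Input: 2 µM procaspase-7 mutant as dispensed / Dosing: single nominal 8.5 µM compound dose, 0.8% DMSO final / Timing: 1 h enzyme–compound preincubation and 2 h substrate reaction, both 25 °C / Detection: p-Nitroaniline absorbance at 405 nm, read at 0 and 120 min / Replication: singlicate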
procasp3 activ: activates human procaspase-3; hit rate 0.11% among 330,000; P42574; recombinant procaspase-3 D3A, Ac-DEVD-pNA absorbance 405 nm; AID 463141; activation, % at 8.5 µM;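 active = activation above the mean of all tested compounds plus 3 SD, cut at about 21% in these data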;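 also: 0% = DMSO alone and 100% = DMSO wells spiked with extra 5 µM PC-3 D3A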
Target sequence (P42574 whole entry D9A/D28A/D175A): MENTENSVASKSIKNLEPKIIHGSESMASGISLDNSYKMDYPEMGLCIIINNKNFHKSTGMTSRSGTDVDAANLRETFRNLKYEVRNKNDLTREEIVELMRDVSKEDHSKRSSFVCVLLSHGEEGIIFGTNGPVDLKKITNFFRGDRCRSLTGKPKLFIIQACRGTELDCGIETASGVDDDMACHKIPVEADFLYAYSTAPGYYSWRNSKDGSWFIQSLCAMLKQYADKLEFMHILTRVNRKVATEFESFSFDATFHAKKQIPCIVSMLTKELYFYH
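Evaluation: percent activation relative to control range; Material: Procaspase-3 D3A mutant, all three cleavage aspartates alanine; Compound: single dose, 8.5 µM nominal compound, 0.8% DMSO; Replication: one well per compound; Signal: absorbance at 405 nm, 0 and 120 min; Schedule: 1 h preincubation plus 2 h reaction at 25 °C.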
aDG glyco act: increases alpha dystroglycan glycosylation; Pro5-aDG cells, alpha-DG glycosylation AlphaScreen (IIH6); 0% Pro5, 100% B10-LARGE cell signal; activation, % at 10 µM; hit rate 0.22% among 360,000;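 active = activation of at least 8% versus controls, or a plate z-score of at least 8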;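 also: Pro5 are CHO cells carrying HIG-tagged alpha-DG that lacks glycosylation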
Rh123 counter: membrane potential counter-screen of mitochondrial pore inhibitors; shares compounds with MPTP block; isolated mitochondria, Rhodamine 123 fluorescence; inhibition, % at 10 µM; hit rate 78% among 5,000; AID 624504; in the data active = inhibition above about 22%;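 also: 0% = DMSO vehicle and 100% = positive control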
Numbers without * were called inactive; . = not tested or not shown. Hits are enriched below; roughly 3.7% of the tested compounds scored in any of these assays.

SMILES	NR3A LBD binder	MPTP block	proCasp7 act	procasp3 activ	aDG glyco act	Rh123 counter
CCNC(=O)C1CCCN(C(=O)c2ccc(C(=O)OC)cc2)CC1 (stereo unspecified)	.	0	.	.	0	.
Cc1[nH]c2ccccc2c1/C=C(\C#N)S(=O)(=O)c1ccccc1	5	72*	3	-10	0	61*
O=C1/C(=C\c2ccc(O)cc2)SC(=S)N1/N=C/c1ccc(O)cc1	19*	96*	-16	-19	0	78*
CC(c1ccco1)N(C(=O)c1ccccc1NS(=O)(=O)c1cccc([N+](=O)[O-])c1)c1ccccn1 (stereo unspecified)	-2	51*	-5	3	0	78*
O=C(Nc1ccccc1)c1nnn(Cc2ccccc2)c1NC(=O)C(F)(F)F	1	89*	0	11	0	84*
Cc1ccc(NCC(=O)Nc2ccc(Br)cc2)cc1F	9	60*	-8	-2	0	70*
COc1ccc(CCNC(=O)c2cc(C)oc2C)cc1	2	0	2	-1	0	.
COc1ccc(N2CCN(S(=O)(=O)c3ccc4c(c3)CCCC4)CC2)c([N+](=O)[O-])c1	0	79*	2	12	2	79*
O=C(Nc1ccc2c(c1)C(=O)NC2=O)c1ccc2ncsc2c1	8	2	9	0	0	.
Oc1cccc(NC(=S)Nc2cccnc2)c1	-16	-1	-15	-1	0	.
Cn1cc(C(=O)Nc2ccc(F)c(Cl)c2)cn1	2	-2	3	3	0	.
CNc1ccc(/C=C/C(=O)c2ccc3c(c2)OCCO3)cc1[N+](=O)[O-]	-7	0	-4	-8	0	.
C=CCc1cccc(CNc2nc3ccccc3n2CC)c1O	3	-2	-2	-5	2	.
Clc1ccc(N/N=C/c2ccncc2)cc1Cl	12*	70*	2	-14	2	56*
CC(C)OC(=O)CC(=O)CSc1nc2c(cc1C#N)CCCC2	-4	0	10	4	0	.
O=C1c2ccc(-c3ccc(F)cc3OCc3ccccc3)cc2S(=O)(=O)c2cccc(C(=O)N3CCN(c4ncc(Br)cn4)CC3)c21	-4	-2	12	7	0	.
O=C(CCN1C(=O)S/C(=C\c2ccccc2)C1=O)Nc1ccc(S(=O)(=O)Nc2nccs2)cc1	8	3	-5	-5	0	.
C=CCN1C(=O)/C(=C/c2ccc(OC(C)=O)c(OCC)c2[N+](=O)[O-])SC1=S	4	102*	.	.	0	65*
O=C(CN(c1ccc(Br)cc1)S(=O)(=O)c1ccc(Cl)c([N+](=O)[O-])c1)NCC1CCCO1 (stereo unspecified)	-4	-2	.	.	1	.
Cc1ccccc1NC(=S)NCCO	-3	-1	-4	1	0	.
CCCCCCCCOC(=O)C(NC(=O)CCC(=O)Nc1ccc(S(N)(=O)=O)cc1)C(O)c1ccccc1 (stereo unspecified)	-2	-3	4	-1	0	.
Cc1ccccc1C(=O)N(CC(=O)Nc1sc(C)c(C)c1C(N)=O)C1CCCC1	-3	-2	3	2	0	.
CCN1C(=O)[C@H]2[C@@H](c3ccc(-c4ccc(F)cc4)cc3)N[C@@](C)(C(=O)OC)[C@H]2C1=O	-2	-1	1	1	0	.
CC(C=CC(O)=C1C(=O)CNC1=O)=C[C@@H](C)C1OC2(C)OC(C(=O)C3O[C@@]32C)C1C (stereo partly specified)	.	-1	.	.	0	.
CC(C)S(=O)(=O)C1=NSC2=NC(=O)/C(=C\c3ccc(-c4ccccc4)o3)C(=N)N21	7	106*	2	-22	0	68*
SMILES	NR3A LBD binder	MPTP block	proCasp7 act	procasp3 activ	aDG glyco act	Rh123 counter
Cc1ccc([C@H]2C[C@@H](O)[C@H](n3cc(-c4ccc(F)cc4)nn3)CN2C(=O)C2CCCCC2)cc1	.	0	.	.	0	.
COc1ccc(CCC(=O)Nc2ccc(S(=O)(=O)N3CCOCC3)cc2)cc1OC	.	0	.	.	0	.
FC(F)Oc1ccc(NC(=S)NC2CCCCCCC2)cc1	2	34	16	-1	1	.
c1ccc2c(c1)OCC(CNc1ncnc3sccc13)O2 (stereo unspecified)	-4	99*	-1	-1	5	103*
Cc1ccsc1C(=O)NNC(=O)Nc1ccc(Cl)c(Cl)c1	-1	1	-3	5	0	.
Cc1ccc(OCCn2c(Br)nc3c2c(=O)n(C)c(=O)n3C)cc1	1	82*	7	-5	1	60*
COc1ccc(Nc2nc(OC)nc(N3CCOCC3)n2)cc1	0	-1	-7	4	0	.
COc1ccc(-n2ncc3c(=O)n(Cc4c(F)cccc4Cl)cnc32)cc1	1	0	2	3	1	.
COc1ccc(N=Cc2cc(Cc3ccccc3Cl)cc([N+](=O)[O-])c2O)cc1OC	-2	62*	-17	1	0	-5
CCC(C)c1ccc(NC(=O)COc2c(F)c(F)c(C(F)(F)F)c(F)c2F)cc1 (stereo unspecified)	4	83*	-7	-4	0	95*
Cc1ccc(NC(=O)O/N=C/c2ccc(Br)cc2)cc1	6	-2	-12	8	0	.
CN(CC(=O)Nc1ccc(OC(F)(F)F)cc1)C(=O)c1ccccc1SCC(=O)N1CCCC1	-1	0	.	.	0	.
O=C(Nc1cnn(Cc2ccc(F)cc2)c1)c1cnccn1	1	-2	6	-4	0	.
C[n+]1c2n(c3ccccc31)N=C(c1cc(C(C)(C)C)c(O)c(C(C)(C)C)c1)CS2	-6	94*	0	-2	0	103*
COc1ccc(-c2cn[nH]c2-c2ccc(OCc3ccccc3F)cc2O)cc1OC	4	6	4	1	0	.
CC(C(=O)Nc1ccccc1Br)c1ccc([N+](=O)[O-])cc1 (stereo unspecified)	0	2	8	-7	0	.
Cc1cc(N2CCN(C)CC2)ccc1NC(=O)c1cccc(S(=O)(=O)N2CCc3ccccc3C2)c1	-5	92*	11	1	0	-1
COC(=O)c1ccc(NC(=S)NCCc2cccc(C)c2)cc1	24*	88*	11	11	1	91*
COc1ccccc1CNC(=S)Nc1ccc(F)cc1	2	0	7	8	0	.
Cc1cc(N2CCC(C)CC2)nc(NCc2ccccc2)n1	0	91*	14	0	0	111*
Cc1ccc(NC(=S)NCCSc2ccc(Cl)cc2)c(C)c1	1	81*	4	-2	0	87*
Cc1cc(C)cc(NC(=O)Nc2ccc3c(c2)CCC3)c1	12*	53*	5	-5	2	94*
O=C(Nc1ccc(Cl)cc1)N1CCC(c2nc(-c3ccc(F)cc3)no2)CC1	8	90*	10	5	1	76*
